Results reported in ChEMBL document CHEMBL1926538, “3,5-Disubstituted-thiazolidine-2,4-dione analogs as anticancer agents: design, synthesis and biological characterization” (Eur J Med Chem, 2012).
Calls of active or inactive are those of the source. No cut-off for these calls is given here.

Columns and labels:
U-937 [1] = assay: Induction of apoptosis in human U937 cells assessed as necrotic cells at 10 uM after 6 hrs by annexinV-propidium iodide staining-based flow cytometric analysis (reference value: 1.2%); assay type: functional
U-937 [2] = assay: Induction of apoptosis in human U937 cells assessed as late apoptotic cells at 10 uM after 6 hrs by annexinV-propidium iodide staining-based flow cytometric analysis (reference value: 13.8%); assay type: functional
DU-145 [3] = assay: Induction of apoptosis in human DU145 cells assessed as late apoptotic cells at 20 uM after 24 hrs by annexinV-propidium iodide staining-based flow cytometric analysis (reference value: 5.1%); assay type: functional
DU-145 [4] = assay: Induction of apoptosis in human DU145 cells assessed as early apoptotic cells at 20 uM after 24 hrs by annexinV-propidium iodide staining-based flow cytometric analysis (reference value: 3.8%); assay type: functional
[5] = molecular target: Serine/threonine-protein kinase MARK1 (Homo sapiens) (UniProt Q9P0L2); assay: Inhibition of MARK1 at 10 uM
Sequence of Serine/threonine-protein kinase MARK1 (Homo sapiens) (Q9P0L2 whole entry, looked up): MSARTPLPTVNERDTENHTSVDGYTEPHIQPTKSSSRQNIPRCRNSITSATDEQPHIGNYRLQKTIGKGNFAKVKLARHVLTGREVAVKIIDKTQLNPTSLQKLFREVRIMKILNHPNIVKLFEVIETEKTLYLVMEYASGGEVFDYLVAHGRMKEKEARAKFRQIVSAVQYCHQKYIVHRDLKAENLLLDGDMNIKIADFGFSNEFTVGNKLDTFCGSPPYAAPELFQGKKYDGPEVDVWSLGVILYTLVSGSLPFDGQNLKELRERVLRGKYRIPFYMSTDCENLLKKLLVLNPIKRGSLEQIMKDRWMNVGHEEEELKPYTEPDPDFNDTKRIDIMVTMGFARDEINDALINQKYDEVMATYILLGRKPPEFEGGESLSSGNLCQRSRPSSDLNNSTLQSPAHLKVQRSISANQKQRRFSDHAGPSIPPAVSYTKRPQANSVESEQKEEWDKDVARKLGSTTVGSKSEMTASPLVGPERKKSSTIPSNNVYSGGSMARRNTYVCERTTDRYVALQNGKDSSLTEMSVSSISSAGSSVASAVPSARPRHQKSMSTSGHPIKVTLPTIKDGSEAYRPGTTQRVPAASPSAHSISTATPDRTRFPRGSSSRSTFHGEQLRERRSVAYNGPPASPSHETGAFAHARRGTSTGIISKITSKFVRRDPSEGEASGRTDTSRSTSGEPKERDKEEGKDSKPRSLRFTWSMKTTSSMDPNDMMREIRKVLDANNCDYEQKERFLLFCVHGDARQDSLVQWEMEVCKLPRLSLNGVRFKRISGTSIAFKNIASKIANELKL

[6] = molecular target: Dual specificity mitogen-activated protein kinase kinase 2 (Homo sapiens) (UniProt P36507); assay: Inhibition of MEK2 at 10 uM
[7] = molecular target: Hepatocyte growth factor receptor (Homo sapiens) (UniProt P08581); assay: Inhibition of MET at 10 uM
U-937 [8] = assay: Induction of apoptosis in human U937 cells assessed as early apoptotic cells at 3 uM after 18 hrs by annexinV-propidium iodide staining-based flow cytometric analysis (reference value: 4.3%); assay type: functional
[9] = Induction of apoptosis in human M12 cells assessed as early apoptotic cells at 20 uM after 24 hrs by annexinV-propidium iodide staining-based flow cytometric analysis (reference value: 13.6%); assay type: functional
[10] = molecular target: c-Jun N-terminal kinase, JNK (Homo sapiens) (UniProt P45983+P53779+P45984); assay: Inhibition JNK phosphorylation in human U937 cells at 1 to 10 uM after 1 hr by Western blot analysis; assay type: cell-based; conditions: U-937
Method in brief: (§1)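 U937 cells at 5 × 10^5/mL were exposed to compound for 1 h, then sonicated in SDS/DTT sample buffer with protease inhibitors plus 1 mM orthovanadate and pyrophosphate, and boiled 5 min. Blots were blocked in 5% milk, probed with primary antibody overnight at 4 °C and 1:2000 HRP secondary, and read by chemiluminescence. α-Tubulin reprobe served as loading control. Blots shown represent one of three experiments.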

[11] = molecular target: 3-phosphoinositide-dependent protein kinase 1 (Homo sapiens) (UniProt O15530); assay: Inhibition of PDK1 at 10 uM
Sequence of 3-phosphoinositide-dependent protein kinase 1 (Homo sapiens) (O15530 whole entry, looked up): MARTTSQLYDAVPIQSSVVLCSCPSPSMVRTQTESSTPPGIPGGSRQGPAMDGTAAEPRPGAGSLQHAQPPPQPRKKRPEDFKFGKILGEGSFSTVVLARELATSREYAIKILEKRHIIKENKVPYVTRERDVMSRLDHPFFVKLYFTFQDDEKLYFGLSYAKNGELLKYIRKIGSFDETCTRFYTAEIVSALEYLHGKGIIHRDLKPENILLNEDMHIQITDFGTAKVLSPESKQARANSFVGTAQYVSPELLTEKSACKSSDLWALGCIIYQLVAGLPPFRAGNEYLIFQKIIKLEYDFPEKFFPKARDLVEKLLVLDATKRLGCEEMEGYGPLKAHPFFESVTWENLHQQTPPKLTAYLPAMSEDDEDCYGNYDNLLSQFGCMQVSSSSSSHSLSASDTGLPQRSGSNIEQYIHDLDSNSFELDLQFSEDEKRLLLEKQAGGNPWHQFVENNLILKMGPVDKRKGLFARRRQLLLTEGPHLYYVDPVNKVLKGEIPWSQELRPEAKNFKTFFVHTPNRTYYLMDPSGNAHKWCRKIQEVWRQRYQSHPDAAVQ

U-937 [12] = assay: Growth inhibition of human U937 cells after 72 hrs by MTS assay in presence of 320 uM AMPK activator AICA; assay type: functional, cell-based
Method in brief: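 U937 cells exposed 72 h, with or without AICA 320 µM, then MTS added. Absorbance read at 490 nm, expressed as percentage of untreated controls. Data are mean percentage viability, n = 6, error bars SEM.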

[13] = molecular target: Calcium/calmodulin-dependent protein kinase type IV (Homo sapiens) (UniProt Q16566); assay: Inhibition of CAMK4 at 10 uM
DU-145 [14] = assay: Induction of apoptosis in human DU145 cells assessed as viable cells at 20 uM after 24 hrs by annexinV-propidium iodide staining-based flow cytometric analysis (reference value: 89%); assay type: functional; conditions: DU-145, 24 h, read-out: Activity
[15] = molecular target: RAF proto-oncogene serine/threonine-protein kinase (Homo sapiens) (UniProt P04049); assay: Inhibition of […] phosphorylation in human U937 cells 1 to 10 uM after 1 hr by Western blot analysis; assay type: cell-based; conditions: U-937; method in brief: as §1
Sequence of RAF proto-oncogene serine/threonine-protein kinase (Homo sapiens) (P04049 whole entry): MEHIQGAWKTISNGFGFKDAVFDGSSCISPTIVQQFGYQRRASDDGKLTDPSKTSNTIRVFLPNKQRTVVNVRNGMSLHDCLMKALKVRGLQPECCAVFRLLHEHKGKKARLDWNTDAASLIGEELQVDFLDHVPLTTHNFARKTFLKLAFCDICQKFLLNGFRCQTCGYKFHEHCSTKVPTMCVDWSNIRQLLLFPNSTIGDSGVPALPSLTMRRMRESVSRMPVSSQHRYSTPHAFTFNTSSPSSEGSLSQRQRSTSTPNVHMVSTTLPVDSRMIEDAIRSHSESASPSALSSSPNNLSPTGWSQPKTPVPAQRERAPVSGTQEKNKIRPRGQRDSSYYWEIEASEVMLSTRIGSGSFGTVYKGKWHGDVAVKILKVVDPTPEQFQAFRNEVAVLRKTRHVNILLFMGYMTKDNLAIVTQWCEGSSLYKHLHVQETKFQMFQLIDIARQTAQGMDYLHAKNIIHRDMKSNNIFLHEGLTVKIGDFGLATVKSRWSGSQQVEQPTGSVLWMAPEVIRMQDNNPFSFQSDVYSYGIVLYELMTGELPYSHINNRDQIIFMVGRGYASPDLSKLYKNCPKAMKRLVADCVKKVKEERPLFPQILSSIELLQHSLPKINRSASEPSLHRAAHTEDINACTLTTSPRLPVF

[16] = molecular target: Serine/threonine-protein kinase Chk2 (Homo sapiens) (UniProt O96017); assay: Inhibition of CHK2 at 10 uM
Sequence of Serine/threonine-protein kinase Chk2 (Homo sapiens) (O96017 whole entry): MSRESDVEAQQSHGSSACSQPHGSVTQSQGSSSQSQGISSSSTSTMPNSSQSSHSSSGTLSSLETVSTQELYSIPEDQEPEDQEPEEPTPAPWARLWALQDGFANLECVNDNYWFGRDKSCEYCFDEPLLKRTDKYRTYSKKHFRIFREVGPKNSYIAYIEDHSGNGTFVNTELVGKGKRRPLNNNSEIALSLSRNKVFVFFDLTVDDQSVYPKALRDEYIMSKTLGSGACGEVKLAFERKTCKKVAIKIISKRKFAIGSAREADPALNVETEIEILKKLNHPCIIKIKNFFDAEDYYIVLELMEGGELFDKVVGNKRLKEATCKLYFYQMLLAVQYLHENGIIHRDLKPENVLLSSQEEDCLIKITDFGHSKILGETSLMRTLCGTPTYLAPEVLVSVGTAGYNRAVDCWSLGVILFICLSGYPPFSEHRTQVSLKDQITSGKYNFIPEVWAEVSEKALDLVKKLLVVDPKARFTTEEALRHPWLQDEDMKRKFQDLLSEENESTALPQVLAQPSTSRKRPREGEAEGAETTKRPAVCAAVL

[17] = Inhibition of PKGa at 10 uM
[18] = molecular target: Receptor-type tyrosine-protein kinase FLT3 (Homo sapiens) (UniProt P36888); assay: Inhibition of FLT3 at 10 uM
[19] = molecular target: Dual specificity tyrosine-phosphorylation-regulated kinase 1A (Homo sapiens) (UniProt Q13627); assay: Inhibition of DYRK1a at 10 uM
U-937 [20] = assay: Induction of apoptosis in human U937 cells assessed as necrotic cells at 3 uM after 3 hrs by annexinV-propidium iodide staining-based flow cytometric analysis (reference value: 2.3%); assay type: functional
[21] = molecular target: 5'-AMP-activated protein kinase catalytic subunit alpha-2 (Homo sapiens) (UniProt P54646); assay: Activation of AMPK in human U937 cells assessed as increase in phosphorylated AMPK level at 1 to 10 uM after 1 hr by Western blot analysis; assay type: cell-based; conditions: U-937
Sequence of 5'-AMP-activated protein kinase catalytic subunit alpha-2 (Homo sapiens) (P54646 whole entry, looked up): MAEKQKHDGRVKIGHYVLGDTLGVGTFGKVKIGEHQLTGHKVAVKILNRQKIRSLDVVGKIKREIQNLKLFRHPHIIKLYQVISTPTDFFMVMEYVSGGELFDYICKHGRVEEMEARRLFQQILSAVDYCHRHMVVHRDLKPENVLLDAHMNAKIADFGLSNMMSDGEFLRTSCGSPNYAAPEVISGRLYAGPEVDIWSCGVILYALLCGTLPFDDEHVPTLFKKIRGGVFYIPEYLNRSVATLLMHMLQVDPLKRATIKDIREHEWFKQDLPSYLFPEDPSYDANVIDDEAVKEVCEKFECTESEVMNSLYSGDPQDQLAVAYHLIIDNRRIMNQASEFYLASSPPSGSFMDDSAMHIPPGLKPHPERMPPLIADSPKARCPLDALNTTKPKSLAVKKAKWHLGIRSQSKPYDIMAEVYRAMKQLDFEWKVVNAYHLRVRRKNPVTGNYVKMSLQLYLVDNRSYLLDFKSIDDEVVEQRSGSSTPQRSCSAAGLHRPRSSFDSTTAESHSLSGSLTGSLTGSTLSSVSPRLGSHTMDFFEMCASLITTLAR
Method in brief: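 Cells at 5 × 10⁵/mL in growing medium, RPMI 1640 with 10% heat-inactivated FBS, 37 °C, 5% CO₂, exposed 1 h. Lysed by sonication in SDS sample buffer with protease inhibitors plus 1 mM orthovanadate and pyrophosphate, boiled 5 min. Immunoblot probed with rabbit polyclonal anti-phospho-AMPK (Thr172) 1:1000, HRP secondary, chemiluminescence. α-Tubulin reprobe as loading control. One of three independent experiments shown.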

[22] = Induction of apoptosis in human M12 cells assessed as late apoptotic cells at 20 uM after 24 hrs by annexinV-propidium iodide staining-based flow cytometric analysis (reference value: 4.7%); assay type: functional
[23] = molecular target: Mitogen-activated protein kinase 1 (Homo sapiens) (UniProt P28482); assay: Inhibition of Erk2 at 10 uM
Sequence of Mitogen-activated protein kinase 1 (Homo sapiens) (P28482 whole entry): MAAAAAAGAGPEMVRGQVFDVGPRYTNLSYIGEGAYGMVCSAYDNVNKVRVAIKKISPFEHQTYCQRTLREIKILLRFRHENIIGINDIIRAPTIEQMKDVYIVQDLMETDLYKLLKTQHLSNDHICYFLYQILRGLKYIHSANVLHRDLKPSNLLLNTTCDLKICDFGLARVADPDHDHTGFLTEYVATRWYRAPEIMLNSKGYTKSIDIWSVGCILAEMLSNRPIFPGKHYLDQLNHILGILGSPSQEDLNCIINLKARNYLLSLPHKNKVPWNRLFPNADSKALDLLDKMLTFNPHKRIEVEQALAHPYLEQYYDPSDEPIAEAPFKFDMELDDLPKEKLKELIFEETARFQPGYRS

[24] = molecular target: Calcium/calmodulin-dependent protein kinase type II subunit beta (Homo sapiens) (UniProt Q13554); assay: Inhibition of CAMK2 at 10 uM
Sequence of Calcium/calmodulin-dependent protein kinase type II subunit beta (Homo sapiens) (Q13554 whole entry): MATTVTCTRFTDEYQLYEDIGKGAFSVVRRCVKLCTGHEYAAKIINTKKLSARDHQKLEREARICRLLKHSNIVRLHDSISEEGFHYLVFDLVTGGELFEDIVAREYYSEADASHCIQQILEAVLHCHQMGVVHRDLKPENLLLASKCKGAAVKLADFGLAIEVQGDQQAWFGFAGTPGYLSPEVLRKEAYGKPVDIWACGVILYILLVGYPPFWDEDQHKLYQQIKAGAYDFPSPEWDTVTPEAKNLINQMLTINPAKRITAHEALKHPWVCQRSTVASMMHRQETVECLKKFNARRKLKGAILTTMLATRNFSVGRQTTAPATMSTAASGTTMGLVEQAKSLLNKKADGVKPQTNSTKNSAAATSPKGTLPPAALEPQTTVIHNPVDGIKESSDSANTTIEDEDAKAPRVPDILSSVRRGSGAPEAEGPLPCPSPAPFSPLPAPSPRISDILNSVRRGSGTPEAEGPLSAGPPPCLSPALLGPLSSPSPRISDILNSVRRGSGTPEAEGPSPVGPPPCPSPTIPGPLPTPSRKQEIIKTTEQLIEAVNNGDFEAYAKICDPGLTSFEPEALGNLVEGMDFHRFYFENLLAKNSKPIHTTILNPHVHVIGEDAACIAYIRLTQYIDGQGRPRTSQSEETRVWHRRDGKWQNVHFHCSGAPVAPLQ

[25] = molecular target: Serine/threonine-protein kinase D2 (Homo sapiens) (UniProt Q9BZL6); assay: Inhibition of PKD2 at 10 uM
Sequence of Serine/threonine-protein kinase D2 (Homo sapiens) (Q9BZL6 whole entry): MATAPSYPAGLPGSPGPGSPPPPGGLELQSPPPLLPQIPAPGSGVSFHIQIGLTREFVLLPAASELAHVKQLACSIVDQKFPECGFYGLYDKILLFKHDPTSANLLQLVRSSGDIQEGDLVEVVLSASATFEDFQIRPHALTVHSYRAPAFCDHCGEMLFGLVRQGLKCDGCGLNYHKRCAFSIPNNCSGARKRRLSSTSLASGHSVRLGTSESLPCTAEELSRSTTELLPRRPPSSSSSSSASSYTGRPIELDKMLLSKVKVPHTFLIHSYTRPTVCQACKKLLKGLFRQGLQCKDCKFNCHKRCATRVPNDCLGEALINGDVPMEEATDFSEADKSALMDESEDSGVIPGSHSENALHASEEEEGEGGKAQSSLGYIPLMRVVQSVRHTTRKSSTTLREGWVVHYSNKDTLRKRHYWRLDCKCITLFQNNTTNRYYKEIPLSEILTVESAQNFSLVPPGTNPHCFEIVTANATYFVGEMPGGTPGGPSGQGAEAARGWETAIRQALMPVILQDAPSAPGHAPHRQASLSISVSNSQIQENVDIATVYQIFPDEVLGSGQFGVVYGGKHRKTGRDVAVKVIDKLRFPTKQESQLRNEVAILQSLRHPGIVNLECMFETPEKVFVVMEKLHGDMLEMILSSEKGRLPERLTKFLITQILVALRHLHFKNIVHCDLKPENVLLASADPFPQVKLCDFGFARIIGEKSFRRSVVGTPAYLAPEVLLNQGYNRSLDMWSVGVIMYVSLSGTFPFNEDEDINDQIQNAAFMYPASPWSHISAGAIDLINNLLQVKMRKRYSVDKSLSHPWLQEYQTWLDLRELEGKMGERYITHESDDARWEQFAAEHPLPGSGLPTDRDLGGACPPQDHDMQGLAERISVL

U-937 [26] = assay: Induction of apoptosis in human U937 cells assessed as necrotic cells at 3 uM after 6 hrs by annexinV-propidium iodide staining-based flow cytometric analysis (reference value: 1.2%); assay type: functional
DU-145 [27] = assay: Inhibition of PI3K-mediated Akt phosphorylation in human DU145 cells at 10 to 20 uM after 24 hrs by Western blot analysis; assay type: cell-based
Method in brief: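 DU145 cells were grown in RPMI 1640 with 10% FBS and treated for 24 h at the indicated concentrations. Lysates were immunoblotted with phospho-Akt (Ser473) primary antibody (1:1000) and HRP secondary (1:2000), then detected by chemiluminescence. α-Tubulin reprobing checked loading.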

U-937 [28] = assay: Induction of apoptosis in human U937 cells assessed as viable cells at 10 uM after 18 hrs by annexinV-propidium iodide staining-based flow cytometric analysis (reference value: 87.2%); assay type: functional; conditions: U-937, 18 h, read-out: Activity
[29] = molecular target: Mitogen-activated protein kinase kinase kinase kinase 4 (Homo sapiens) (UniProt O95819); assay: Inhibition of HGK at 10 uM
U-937 [30] = assay: Induction of apoptosis in human U937 cells assessed as late apoptotic cells at 3 uM after 18 hrs by annexinV-propidium iodide staining-based flow cytometric analysis (reference value: 7.8%); assay type: functional
[31] = molecular target: Cyclin-dependent kinase 2 (Homo sapiens) (UniProt P24941); assay: Inhibition of CDK2 at 10 uM
[32] = molecular target: Proto-oncogene tyrosine-protein kinase Src (Homo sapiens) (UniProt P12931); assay: Inhibition of SRC at 10 uM

NCCN1C(=O)S/C(=C\CCC2CCCCC2)C1=O
Activity (U-937 [1]): 1.4% | Activity (U-937 [2]): 40.2% | Activity (DU-145 [3]): 23% | Activity (DU-145 [4]): 8.3% | inhibition [5]: 0% | inhibition [6]: 27% | inhibition [7]: -1% | Activity (U-937 [8]): 3.5% | Activity [9]: 29.2% | inhibition [10]: inactive | inhibition [11]: -2% | growth inhibition (GI) (U-937 [12]): Active | inhibition [13]: 71% | viability at 20 µM (DU-145 [14]): 65.5% | inhibition [15]: Active | inhibition [16]: 8% | inhibition [17]: -2% | inhibition [18]: 38% | inhibition [19]: -5% | Activity (U-937 [20]): 1.9% | Activity [21]: Active | Activity [22]: 60.5% | inhibition [23]: 11% | inhibition [24]: 60% | inhibition [25]: 0% | Activity (U-937 [26]): 2.1% | inhibition (DU-145 [27]): Active | viability at 10 µM (U-937 [28]): 42.9% | inhibition [29]: -1% | Activity (U-937 [30]): 5.7% | inhibition [31]: -2% | inhibition [32]: 2%
